Columns and labels:
[1] = target: T1, Mitogen-activated protein kinase 13 (Homo sapiens) (UniProt O15264); experiment: Inhibition of p38delta Lys2 labeling site in human Huh-7 cell lysate at 1 uM by KiNativ Profiling analysis relative to control; assay type: subcellular
T1 sequence (whole entry): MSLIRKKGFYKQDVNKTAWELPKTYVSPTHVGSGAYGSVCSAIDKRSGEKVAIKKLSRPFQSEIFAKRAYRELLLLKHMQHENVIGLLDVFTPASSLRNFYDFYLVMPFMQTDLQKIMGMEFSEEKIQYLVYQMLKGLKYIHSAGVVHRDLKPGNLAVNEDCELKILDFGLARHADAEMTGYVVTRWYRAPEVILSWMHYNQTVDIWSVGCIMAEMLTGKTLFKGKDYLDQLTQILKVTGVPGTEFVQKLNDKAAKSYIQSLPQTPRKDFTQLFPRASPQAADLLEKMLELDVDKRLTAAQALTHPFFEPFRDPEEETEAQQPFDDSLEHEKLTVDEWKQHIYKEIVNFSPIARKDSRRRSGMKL

[2] = target: T2, Serine/threonine-protein kinase NLK (Homo sapiens) (UniProt Q9UBE8); experiment: Inhibition of NLK Lys2 labeling site in human A-375 cells at 0.05 uM by KiNativ Profiling analysis relative to control; assay type: cell-based
T2 sequence (whole entry): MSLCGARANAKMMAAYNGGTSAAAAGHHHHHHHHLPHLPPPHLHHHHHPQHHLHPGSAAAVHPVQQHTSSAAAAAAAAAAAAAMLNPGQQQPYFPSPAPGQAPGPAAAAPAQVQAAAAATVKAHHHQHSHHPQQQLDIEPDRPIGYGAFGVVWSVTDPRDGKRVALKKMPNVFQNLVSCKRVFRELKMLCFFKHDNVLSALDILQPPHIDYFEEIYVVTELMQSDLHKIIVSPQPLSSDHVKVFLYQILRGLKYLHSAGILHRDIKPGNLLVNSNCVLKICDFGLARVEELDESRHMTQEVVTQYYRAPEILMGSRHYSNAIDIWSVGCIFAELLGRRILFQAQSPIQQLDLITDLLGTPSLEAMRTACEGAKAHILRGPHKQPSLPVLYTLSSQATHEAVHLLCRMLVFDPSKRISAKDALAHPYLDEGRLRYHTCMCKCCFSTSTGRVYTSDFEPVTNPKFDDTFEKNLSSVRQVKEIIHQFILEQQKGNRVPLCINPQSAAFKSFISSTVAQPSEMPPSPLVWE

[3] = target: TRAF2 and NCK-interacting protein kinase (Homo sapiens) (UniProt Q9UKE5); experiment: Inhibition of ZC2/TNIK Lys2 labeling site in human A-375 cells at 0.05 uM by KiNativ Profiling analysis relative to control; assay type: cell-based
TRAF2 and NCK-interacting protein kinase (Homo sapiens), sequence (Q9UKE5 whole entry, looked up): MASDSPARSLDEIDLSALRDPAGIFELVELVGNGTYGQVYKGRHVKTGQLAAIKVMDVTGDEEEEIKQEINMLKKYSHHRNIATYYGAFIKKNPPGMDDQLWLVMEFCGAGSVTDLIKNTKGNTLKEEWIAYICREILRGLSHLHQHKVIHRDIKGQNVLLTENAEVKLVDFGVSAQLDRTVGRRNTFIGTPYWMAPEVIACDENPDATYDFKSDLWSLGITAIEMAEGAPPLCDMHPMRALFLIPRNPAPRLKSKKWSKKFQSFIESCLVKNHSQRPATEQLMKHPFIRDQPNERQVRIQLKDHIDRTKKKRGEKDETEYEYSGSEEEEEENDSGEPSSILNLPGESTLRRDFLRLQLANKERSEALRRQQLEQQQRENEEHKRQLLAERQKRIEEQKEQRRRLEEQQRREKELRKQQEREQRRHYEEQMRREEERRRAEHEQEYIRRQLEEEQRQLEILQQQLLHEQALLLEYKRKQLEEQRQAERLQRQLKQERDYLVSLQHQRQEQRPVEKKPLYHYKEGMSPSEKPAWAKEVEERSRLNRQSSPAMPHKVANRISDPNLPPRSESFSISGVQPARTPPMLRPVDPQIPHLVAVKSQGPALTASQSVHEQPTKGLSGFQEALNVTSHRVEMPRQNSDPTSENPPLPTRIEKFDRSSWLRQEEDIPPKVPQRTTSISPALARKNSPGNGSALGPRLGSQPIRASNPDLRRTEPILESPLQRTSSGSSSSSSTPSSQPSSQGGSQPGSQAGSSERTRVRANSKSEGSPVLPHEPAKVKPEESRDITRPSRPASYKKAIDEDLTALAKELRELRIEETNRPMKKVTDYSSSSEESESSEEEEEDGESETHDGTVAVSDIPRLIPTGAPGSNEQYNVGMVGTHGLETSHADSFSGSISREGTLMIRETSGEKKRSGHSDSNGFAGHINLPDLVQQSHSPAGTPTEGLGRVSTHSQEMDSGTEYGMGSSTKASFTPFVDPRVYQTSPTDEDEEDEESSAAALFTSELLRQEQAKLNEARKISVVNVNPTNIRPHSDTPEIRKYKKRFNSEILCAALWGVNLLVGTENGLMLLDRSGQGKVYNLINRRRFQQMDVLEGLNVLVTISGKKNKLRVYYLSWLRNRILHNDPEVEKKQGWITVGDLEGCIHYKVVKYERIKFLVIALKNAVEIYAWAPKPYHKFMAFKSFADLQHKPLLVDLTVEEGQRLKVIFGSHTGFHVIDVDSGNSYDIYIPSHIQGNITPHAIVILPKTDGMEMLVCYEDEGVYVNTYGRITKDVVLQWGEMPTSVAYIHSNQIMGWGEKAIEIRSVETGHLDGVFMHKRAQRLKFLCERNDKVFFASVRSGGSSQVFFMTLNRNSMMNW

[4] = target: T3, Mitogen-activated protein kinase kinase kinase 2 (Homo sapiens) (UniProt Q9Y2U5); experiment: Inhibition of MAP3K2 Lys1 labeling site harbouring VYLCYDVDTGRELAVKQVQFDPDSPETSKEVNALECEIQLLK in human A-375 cells at 0.05 uM by KiNativ Profiling analysis relative to control; assay type: cell-based
T3 sequence (whole entry): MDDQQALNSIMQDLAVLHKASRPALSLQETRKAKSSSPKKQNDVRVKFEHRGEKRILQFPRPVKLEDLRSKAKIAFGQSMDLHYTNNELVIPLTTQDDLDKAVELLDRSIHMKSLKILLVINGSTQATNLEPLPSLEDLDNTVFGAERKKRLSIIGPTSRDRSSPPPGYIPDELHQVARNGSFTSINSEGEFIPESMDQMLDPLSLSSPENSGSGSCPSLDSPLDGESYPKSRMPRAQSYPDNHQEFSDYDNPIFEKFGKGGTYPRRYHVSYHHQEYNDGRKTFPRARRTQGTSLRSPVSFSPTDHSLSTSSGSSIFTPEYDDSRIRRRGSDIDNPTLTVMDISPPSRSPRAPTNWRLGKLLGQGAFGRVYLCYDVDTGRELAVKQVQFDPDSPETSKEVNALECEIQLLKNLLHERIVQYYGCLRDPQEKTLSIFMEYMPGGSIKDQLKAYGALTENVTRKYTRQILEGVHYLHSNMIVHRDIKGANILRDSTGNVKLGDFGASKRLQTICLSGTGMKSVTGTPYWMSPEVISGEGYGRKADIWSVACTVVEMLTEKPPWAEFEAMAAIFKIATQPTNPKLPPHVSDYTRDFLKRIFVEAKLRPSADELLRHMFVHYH

[5] = target: T4, Ephrin type-B receptor 2 (Homo sapiens) (UniProt P29323); experiment: Inhibition of EphB2 ACT labeling site in human A-375 cells at 0.5 uM by KiNativ Profiling analysis relative to control; assay type: cell-based
T4 sequence (whole entry): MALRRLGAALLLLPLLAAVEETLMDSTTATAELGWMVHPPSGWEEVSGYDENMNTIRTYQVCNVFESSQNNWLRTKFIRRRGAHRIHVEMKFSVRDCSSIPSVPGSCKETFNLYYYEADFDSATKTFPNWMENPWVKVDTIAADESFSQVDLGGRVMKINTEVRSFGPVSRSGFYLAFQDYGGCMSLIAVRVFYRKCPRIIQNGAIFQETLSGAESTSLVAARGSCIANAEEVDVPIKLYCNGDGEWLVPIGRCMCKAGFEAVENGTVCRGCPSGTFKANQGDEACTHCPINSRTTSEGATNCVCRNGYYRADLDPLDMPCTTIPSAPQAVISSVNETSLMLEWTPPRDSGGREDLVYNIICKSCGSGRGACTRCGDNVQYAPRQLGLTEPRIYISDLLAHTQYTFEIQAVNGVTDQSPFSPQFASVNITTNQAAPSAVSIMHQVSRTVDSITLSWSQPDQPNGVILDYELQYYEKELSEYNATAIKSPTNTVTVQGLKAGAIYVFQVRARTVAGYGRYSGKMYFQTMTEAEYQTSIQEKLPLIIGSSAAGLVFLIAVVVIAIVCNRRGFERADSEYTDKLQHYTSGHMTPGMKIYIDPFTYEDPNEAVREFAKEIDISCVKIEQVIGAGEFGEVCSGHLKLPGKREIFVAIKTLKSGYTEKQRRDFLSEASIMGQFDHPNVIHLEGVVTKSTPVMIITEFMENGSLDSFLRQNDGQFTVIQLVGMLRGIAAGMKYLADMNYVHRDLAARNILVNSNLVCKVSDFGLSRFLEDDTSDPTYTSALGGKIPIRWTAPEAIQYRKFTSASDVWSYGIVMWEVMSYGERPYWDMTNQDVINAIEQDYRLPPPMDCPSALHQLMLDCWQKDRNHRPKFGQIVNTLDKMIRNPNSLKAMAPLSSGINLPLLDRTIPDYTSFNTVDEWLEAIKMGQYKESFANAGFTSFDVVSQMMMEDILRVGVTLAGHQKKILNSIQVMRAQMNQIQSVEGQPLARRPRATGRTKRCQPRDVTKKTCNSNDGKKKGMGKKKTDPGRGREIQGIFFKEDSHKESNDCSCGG
Summary of the method: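 Live A375 melanoma cells were treated with compound at 0.5 or 5 μM, then lysed. Lysates were labeled with a lysine-reactive ATP or ADP-biotin probe. The read-out was protection of each kinase probe-labeling site from labeling, relative to control.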

Compound | inhibition [1] [%] | inhibition [2] [%] | inhibition [3] [%] | inhibition [4] [%] | inhibition [5] [%]
CNc1cc(Oc2cc(C(=O)Nc3cc(N4CCN(C)CC4)cc(C(F)(F)F)c3)ccc2C)ncn1 | 12.8 | – | – | – | –
CCN1CCN(Cc2ccc(NC(=O)c3ccc(C)c(/C=C/c4cnc5[nH]ccc5c4OC)c3)cc2C(F)(F)F)CC1 | – | 13.8 | 19.5 | 1.5 | 55.5
CNc1cc(Oc2cc(C(=O)Nc3cc(-n4cnc(C)c4)cc(C(F)(F)F)c3)ccc2C)ncn1 | 5.5 | – | – | – | –
CCN1CCN(Cc2ccc(NC(=O)c3ccc(C)c(Oc4ccnc5[nH]ccc45)c3)cc2C(F)(F)F)CC1 | – | -5.6 | 32.6 | -3.7 | -2.2

— ChEMBL document CHEMBL5696442, “Discovery of type II inhibitors of TGFβ-activated kinase 1 (TAK1) and mitogen-activated protein kinase kinase kinase kinase 2 (MAP4K2)” (J Med Chem, 2015)
